Reference: ChEMBL document CHEMBL3808358, “Rational Design of Small Peptides for Optimal Inhibition of Cyclooxygenase-2: Development of a Highly Effective Anti-Inflammatory Agent” (J Med Chem, 2016)
Active and inactive are the calls of the source. The rule behind the calls is not given here. Residues, ends and D or L forms follow the SMILES beside them.

Columns and labels:
[1] = biological target: T1, Prostaglandin G/H synthase 1 (Ovis aries, UniProt P05979); experiment: Inhibition of ovine COX1 assessed as reduction in PGH2-derived PGF2alpha using arachidonic acid as substrate preincubated for 10 mins followed by substrate addition measured after 2 mins by enzyme immunoassay
T1 sequence (P05979 whole entry): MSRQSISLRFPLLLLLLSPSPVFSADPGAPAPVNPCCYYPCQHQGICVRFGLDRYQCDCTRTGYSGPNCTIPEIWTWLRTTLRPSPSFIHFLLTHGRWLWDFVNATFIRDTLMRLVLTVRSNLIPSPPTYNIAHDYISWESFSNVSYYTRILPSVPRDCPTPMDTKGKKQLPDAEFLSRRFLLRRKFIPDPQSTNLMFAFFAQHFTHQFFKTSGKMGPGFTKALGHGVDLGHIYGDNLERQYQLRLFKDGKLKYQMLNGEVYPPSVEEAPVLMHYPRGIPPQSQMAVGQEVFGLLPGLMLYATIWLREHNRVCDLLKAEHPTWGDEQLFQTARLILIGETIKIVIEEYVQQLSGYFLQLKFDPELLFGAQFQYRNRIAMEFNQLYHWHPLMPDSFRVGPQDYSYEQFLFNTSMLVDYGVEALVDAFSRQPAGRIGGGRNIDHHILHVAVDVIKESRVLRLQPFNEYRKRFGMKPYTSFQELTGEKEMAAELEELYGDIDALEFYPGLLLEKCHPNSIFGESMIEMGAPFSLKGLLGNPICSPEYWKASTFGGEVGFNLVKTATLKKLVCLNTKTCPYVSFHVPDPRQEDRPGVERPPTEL
How it was run: (§1)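 Ovine COX-1 and human recombinant COX-2 with heme are preincubated with inhibitor for 10 min at 37 °C. Arachidonic acid is then added for 2 min at 37 °C. Prostaglandins are quantified by competitive AChE-tracer EIA, read at 420 nm. Four concentrations (10^-5 to 10^-8 M) are tested in triplicate. IC50 is taken from the dose-response curve of the mean % inhibition.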

[2] = Selectivity index, ratio of IC50 for ovine COX1 to IC50 for human recombinant COX2; how it was run: as §1
[3] = biological target: Prostaglandin G/H synthase 1 (Homo sapiens) (UniProt P23219); experiment: Inhibition of COX1 in healthy human whole blood assessed as calcium ionophore A23187-stimulated TXB2 level at 1 uM preincubated for 60 mins followed by A23187 addition measured after 30 mins by ELISA; format: tissue-based
Chain of Prostaglandin G/H synthase 1 (Homo sapiens) (P23219 whole entry): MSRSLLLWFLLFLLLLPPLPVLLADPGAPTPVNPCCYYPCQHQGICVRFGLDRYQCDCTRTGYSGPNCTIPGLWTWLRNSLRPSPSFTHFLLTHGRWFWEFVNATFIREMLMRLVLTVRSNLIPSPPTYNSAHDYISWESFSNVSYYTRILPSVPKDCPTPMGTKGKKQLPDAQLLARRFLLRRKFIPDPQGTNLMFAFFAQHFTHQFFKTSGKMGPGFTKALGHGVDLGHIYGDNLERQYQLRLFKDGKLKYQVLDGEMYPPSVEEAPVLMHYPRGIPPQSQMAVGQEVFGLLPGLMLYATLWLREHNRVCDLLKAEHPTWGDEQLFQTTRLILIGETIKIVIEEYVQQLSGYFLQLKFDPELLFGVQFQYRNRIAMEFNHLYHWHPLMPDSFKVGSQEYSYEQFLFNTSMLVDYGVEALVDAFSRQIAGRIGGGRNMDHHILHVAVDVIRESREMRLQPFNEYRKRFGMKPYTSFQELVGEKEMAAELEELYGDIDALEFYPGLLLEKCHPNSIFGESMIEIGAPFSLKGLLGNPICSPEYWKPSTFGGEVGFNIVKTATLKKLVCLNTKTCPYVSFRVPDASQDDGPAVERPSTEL
How it was run: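 Fresh venous blood from a healthy volunteer is collected in EDTA. 1 mL samples receive compound, indomethacin or DMSO vehicle (final 1 μM). After 60 min, A23187 is added (final 50 μM). After 30 min, samples are centrifuged at 4 °C and TxB2 in plasma is measured by ELISA, read at 420 nm. Samples are run in duplicate.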

[4] = system: Mus musculus; experiment: Analgesic activity in Swiss albino mouse assessed as reduction in capsaicin-induced paw licking at 5 mg/kg, ip dosed 30 mins before capsaicin injection measured for 10 mins relative to control; format: functional
How it was run: (§2)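 Swiss albino mice of either sex (25-35 g), kept at 22 ± 2 °C on a 12 h light/dark cycle with free food and water. 5 animals per group. Capsaicin (1.6 μg in 20 μL) is injected into the plantar surface of the hind paw. Pain is scored as the number of paw lickings over 10 min.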

[5] = system: Mus musculus; experiment: Analgesic activity in Swiss albino mouse assessed as reduction in capsaicin-induced paw licking at 5 to 10 mg/kg, ip dosed 30 mins before capsaicin injection measured for 10 mins; format: functional, organism-based; how it was run: as §2
[6] = system: Mus musculus; experiment: Antiinflammatory activity in Swiss albino mouse assessed as reduction in carrageenan-induced paw edema by measuring paw thickness at 5 mg/kg, ip dosed 30 mins before carrageenan injection measured up to 300 mins by vernier calliper method relative to control; format: functional
[7] = system: Mus musculus; experiment: Analgesic activity in Swiss albino mouse assessed as reduction in formalin-induced paw flinches in neurogenic phase at 5 mg/kg, ip dosed 30 mins before formalin injection measured up to 5 mins; format: functional, organism-based
How it was run: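 Swiss albino mice of either sex (25-35 g). 20 μL of 2% formalin is injected into the plantar surface of the right hind paw 30 min after treatment. Hind paw flinches are counted for the neurogenic phase (0-5 min) and the inflammatory phase (15-30 min). Results are given as mean ± SEM.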

[8] = system: Mus musculus; experiment: Analgesic activity in Swiss albino mouse assessed as reduction in capsaicin-induced paw licking at 5 to 10 mg/kg, ip dosed 30 mins before capsaicin injection measured for 10 mins in presence of substance P pre-treated 30 mins before compound dosing; format: functional, organism-based
How it was run: (§3)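 Mice of either sex (25-35 g), 5 per group. The modulator is given 30 min before the test compound, and capsaicin 30 min after that: substance P 10 µg/kg, L-arginine 40 mg/kg, L-NAME 20 mg/kg, veratrine 125 µg/kg, A23187 20 µg/kg, glipizide 30 µg/kg. Capsaicin is 1.6 μg in 20 μL intraplantar. Paw lickings are counted for 10 min.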

[9] = system: Mus musculus; experiment: Analgesic activity in Swiss albino mouse assessed as reduction in capsaicin-induced paw licking at 5 to 10 mg/kg, ip dosed 30 mins before capsaicin injection measured for 10 mins in presence of nitric oxide synthase inhibitor L-NAME pre-treated 30 mins before compound dosing; format: functional, organism-based; how it was run: as §3
[10] = system: Mus musculus; experiment: Analgesic activity in Swiss albino mouse assessed as reduction in capsaicin-induced paw licking at 5 to 10 mg/kg, ip dosed 30 mins before capsaicin injection measured for 10 mins in presence of ATP-sensitive potassium channel blocker glipizide pre-treated 30 mins before compound dosing; format: functional, organism-based; how it was run: as §3
[11] = system: Mus musculus; experiment: Acute toxicity in Swiss albino mouse assessed as gross behavioral abnormality up to 2000 mg/kg, po administered as single dose through gavage measured continuously for first 4 hrs and periodically for 24 hrs up to 14 days; format: organism-based; conditions: in vivo
How it was run: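 Swiss albino mice of either sex (25-35 g), housed at 22 ± 2 °C on a 12 h light/dark cycle. Per OECD 2001 guidance, groups of three received vehicle or 50, 300 or 2000 mg Kg⁻¹ after 4 h fasting. The animals were watched continuously for the first 4 h and then periodically over 24 h for gross behavioural abnormality.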

[12] = system: Mus musculus; experiment: Acute toxicity in Swiss albino mouse assessed as structural abnormality in liver up to 2000 mg/kg, po administered as single dose through gavage measured after 14 days by haematoxylin and eosin staining based assay; format: organism-based; conditions: in vivo, 336 h
How it was run: (§4)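 Mice given vehicle or 50, 300 or 2000 mg Kg⁻¹ after 4 h fasting, three per group, following OECD 2001 guidance. At 14 days, one control animal and one 2000 mg Kg⁻¹ animal were sacrificed. Myocardium, liver and kidney were examined histologically by H and E staining.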

[13] = system: Mus musculus; experiment: Acute toxicity in Swiss albino mouse assessed as structural abnormality in myocardium up to 2000 mg/kg, po administered as single dose through gavage measured after 14 days by haematoxylin and eosin staining based assay; format: organism-based; conditions: in vivo, 336 h; how it was run: as §4
[14] = biological target: Prostaglandin G/H synthase 1 (Homo sapiens) (UniProt P23219); experiment: Binding affinity to COX1 (unknown origin) at 100 uM by isothermal titration calorimetry
How it was run: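 Isothermal titration calorimetry in HEPES buffer, pH 7.4. The ligand stock is 100 μM in ethanol/HEPES (1:99). The syringe is stirred at 500 rpm and delivers 19 injections of 2 μL into the enzyme-containing cell at 120 s intervals. Heats from buffer-only control titrations are subtracted. The fit gives Ka, ΔH and ΔS. Run in triplicate.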

COC(=O)[C@H](CC(C)C)NC(=O)[C@H](Cc1ccccc1)NC(=O)CNC(=O)CN (H-GGFL-OMe)
IC50 [1]: 6 µM | Ratio IC50 [2]: 100 | Activity [3]: 5.8 ng/mL | inhibition in vivo at 5 mg/kg [4]: 80% | Activity [5]: Active | inhibition in vivo at 5 mg/kg [6]: 60% | Activity [7]: inactive | Activity [8]: inactive | Activity [9]: Active | Activity [10]: Active | Activity [11]: Non-toxic | Activity [12]: Non-toxic | Activity [13]: Non-toxic | Ka [14]: 0.41 ×10³ /M
